Published values pooled from the literature.
Protocols differ between the studies behind these lines.
SIRT2: NAD-dependent protein deacetylase sirtuin-2 (SIRT2, Homo sapiens, UniProt Q8IXJ6)
AMY2: Pancreatic alpha-amylase (AMY2, Sus scrofa, UniProt P00690)
HSD11B2: 11-beta-hydroxysteroid dehydrogenase type 2 (HSD11B2, Homo sapiens, UniProt P80365)

SMILES | target | effect on | mode | technique | concentration | notes | inhibition [%]
CC(=S)NCCCC[C@H](NC(=O)OCc1ccccc1)C(=O)N[C@@H](Cc1c[nH]c2ccccc12)C(=O)N[C@@H](CCCNC(=N)N)C(N)=O | SIRT2 | enzyme activity | inhibitor |  | 1 µM |  | 20
O=C1CC(CCNC(=S)NCCCC[C@H](NS(=O)(=O)c2cccc(F)c2)C(=O)N[C@@H](Cc2c[nH]c3ccccc23)C(=O)NC2CCC2)=NO1 | SIRT2 | enzyme activity | inhibitor |  | 10 µM |  | 9
COc1cc(C=CC(=O)CC(c2ccc([N+](=O)[O-])cc2)n2ccnc2)ccc1O (stereo not shown) | AMY2 | enzyme activity | inhibitor | absorbance | 10 µg/mL |  | 87.6
C[C@H]1O[C@H](O[C@H]2[C@H](O)[C@@H](O)[C@@H](O[C@H]3[C@H](O)[C@@H](O)C(O)O[C@@H]3CO)O[C@@H]2CO)[C@H](O)[C@@H](O)[C@@H]1N[C@H]1C=C(CO)[C@@H](O)[C@H](O)[C@H]1O (stereo partly shown) | AMY2 | enzyme activity | inhibitor |  | 30 µg/mL |  | 32.1
CCOCCOCCOCCNC(=S)NCCCC[C@H](NS(C)(=O)=O)C(=O)N[C@H](C)C(=O)N[C@@H](CCCNC(=N)N)C(N)=O | SIRT2 | enzyme activity | inhibitor |  | 100 µM |  | 13
Cc1ccc(N(O)N=Nc2ccc(S(=O)(=O)Nc3cc(C)on3)cc2)cc1 | AMY2 | enzyme activity | inhibitor |  | 240 µg/mL |  | 68.4
CC(=S)NCCCC[C@H](NC(=O)OCc1ccccc1)C(=O)N[C@@H](Cc1c[nH]c2ccccc12)C(=O)N[C@@H](CC(N)=O)C(N)=O | SIRT2 | enzyme activity | inhibitor |  | 1 µM |  | 26
CN(O)N=Nc1ccc(S(=O)(=O)Nc2nccs2)cc1 | AMY2 | enzyme activity | inhibitor |  | 60 µg/mL |  | 26.3
COc1cc(C=Cc2cc(-c3ccc(N(C)C)cc3)nc(O)n2)ccc1O | AMY2 | enzyme activity | inhibitor | absorbance | 1.25 µg/mL |  | 50.3
CCCN(O)N=Nc1ccc(S(=O)(=O)Nc2cc(C)on2)cc1 | AMY2 | enzyme activity | inhibitor |  | 240 µg/mL |  | 57.9
CC(C)c1c(C(=O)Nc2ccccc2)c(-c2ccccc2)c(-c2ccc(F)cc2)n1CC[C@@H](O)C[C@@H](O)CC(=O)O | HSD11B2 | enzyme activity | inhibitor |  | 20 µM | lysate | < 40
COc1cc(C=Cc2cc(-c3ccccc3)nc(O)n2)ccc1O | AMY2 | enzyme activity | inhibitor | absorbance | 5 µg/mL |  | 76.3
CCN(c1cc(C#CCN2CCOCC2)cc(C(=O)NCc2c(C)cc(C)[nH]c2=O)c1C)[C@H]1CC[C@H](N(C)CCOC)CC1 | N-lysine methyltransferase SMYD2 (SMYD2, Homo sapiens, UniProt Q9NRG4) | enzyme activity | inhibitor |  | 1 µM |  | 8
COc1cc(C=CC(=O)CC(c2ccc(N(C)C)cc2)n2ccnc2)ccc1O (stereo not shown) | AMY2 | enzyme activity | inhibitor | absorbance | 2.5 µg/mL |  | 67.3
Cc1noc(NS(=O)(=O)c2ccc(N=NN(O)c3ccccc3)cc2)c1C | AMY2 | enzyme activity | inhibitor |  | 300 µg/mL |  | 73.7
O=C(NC1CCC1)[C@H](Cc1c[nH]c2ccccc12)NC(=O)[C@H](CCCCNC(=S)NCc1cc(O)no1)NS(=O)(=O)c1cccc(F)c1 | SIRT2 | enzyme activity | inhibitor |  | 30 µM |  | 13
Cc1noc(NS(=O)(=O)c2ccc(N=NN(C)O)cc2)c1C | AMY2 | enzyme activity | inhibitor |  | 120 µg/mL |  | 42.1
c1ccc(CN(CCN(Cc2ccccn2)Cc2ccccn2)Cc2ccccn2)nc1 | Hydroxyacylglutathione hydrolase, mitochondrial (Homo sapiens, UniProt Q16775) | cell-free assay |  |  | 100 µM |  | 47.6
COc1cc(NC(C)=O)c(Cl)cc1C(=O)Nc1nccs1 | Amine oxidase [flavin-containing] A (Maoa, Rattus norvegicus, UniProt P21396) | cell-free assay |  |  | 10 µM |  | 14.4
CCCCc1oc2ccccc2c1C(=O)c1cc(I)c(OCCN(CC)CC)c(I)c1 | HSD11B2 | enzyme activity | inhibitor |  | 20 µM | lysate | < 40
Cc1cccc(N(O)N=Nc2ccc(S(=O)(=O)Nc3onc(C)c3C)cc2)c1 | AMY2 | enzyme activity | inhibitor |  | 180 µg/mL |  | 36.8
O=C(c1ccc(F)cc1)N(Cc1ccccc1)C1CCCCC1 | Muscarinic acetylcholine receptor M2 (CHRM2, Homo sapiens, UniProt P08172) | cell-free assay |  |  | 10 µM |  | 16
